What was measured:
[1] = Degradation of [3H]-THF-γ2 on incubation with human whole blood; type: in vitro ADME; details: 37 °C, radio-TLC, mean ± SD, n = 3
Procedure, shortened: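 Heparinized whole blood from three healthy male donors. 1 ml was pre-warmed 5 min at 37 °C, then spiked with [3H]-THF (Pro- or C-terminal Leu-labelled; final 93 nmol ml−1) and shaken at 37 °C, sampled 0–60 min. Stopped with ice-cold water/acetonitrile; supernatants were dichloromethane-extracted. The aqueous phase went to silica radio-TLC with 1 cm scintillation counting, and fragments were assigned by synthetic-peptide Rf. Mean ± […], n = 3.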

[2] = Degradation of [3H]-THF-γ2 on incubation with mouse whole blood; type: in vitro ADME; details: 37 °C, radio-TLC; for amount of minor degradation product, % of total: over the 60 min incubation with [3H]-THF
[3] = Degradation of [3H]-THF-γ2 on incubation with rat whole blood; type: in vitro ADME; details: 37 °C, radio-TLC, mean ± SD, n = 3
[4] = cited from earlier work
[5] = 60 min incubation with [3H]-THF

## H-Glu-Asp-Gly-Pro-Lys-OH [2–6]
[1]; 5 min incubation with [3H]-THF
  concentration of degradation product, % of the total peptides present: 2.16% ± 0.96
[2]; 60 min incubation with [3H]-THF, mean ± SD, n = 3
  concentration of degradation product, % of the total peptides present: 36.52% ± 2.69
[3]; 5 min incubation with [3H]-THF
  concentration of degradation product, % of the total peptides present: 4.72% ± 1.05
[3]; [5]
  concentration of degradation product, % of the total peptides present: 54.90% ± 0.87

## H-LEDGPKFL-OH [THF-γ2]
[4]
  half-life of THF in human plasma: about 12 min

## H-Gly-Pro-Lys-Phe-Leu-OH [4–8]
[2]
  amount of minor degradation product, % of total: < 10 % of total

## H-LEDGPK-OH [1–6]
[2]
  amount of minor degradation product, % of total: < 10 % of total

## H-DGPKFL-OH [3–8]
[1]; [5]
  concentration of degradation product, % of the total peptides present: 30.36% ± 7.84
[3]; 20 min incubation with [3H]-THF
  concentration of degradation product, % of the total peptides present: 27.80% ± 3.32

— publication PMC7274130 (Biochimica et Biophysica Acta. Proteins and Proteomics, 2020)
